Measured values published in ChEMBL document CHEMBL3352791, “Thioaryl naphthylmethanone oxime ether analogs as novel anticancer agents” (J Med Chem, 2014).
Active and inactive are the calls of the source. The rule behind the calls is not given here.

Assays:
[1] = tested on: MDA-MB-231; experiment: Antiproliferative activity against human ER-positive MDA-MB-231 cells after 24 hrs by MTT assay; type: functional, cell-based; conditions: mda-mb-231
[2] = Safety index, ratio of IC50 for human MCF10A cells to EC50 for human HCT116 cells; type: toxicity, cell-based, MCF-10A; conditions: MCF10A cells versus HCT116 cells, read-out: Ratio IC50/EC50
How it was run: (§1)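 Safety index is the IC50 in the normal cells divided by the EC50 in the cancer cells. Both values come from MTT assays: cells in DMEM with 10% FBS, serum-starved 4 h, then exposed to compound across a 100nM-50µM dose range with 0.1% DMSO as vehicle control.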

[3] = tested on: MDA-MB-231; experiment: Cell cycle arrest in human […] cells assessed as accumulation at S phase at 7.5 uM by propidium iodide staining by FACS analysis (reference value: 13.72%); type: functional
[4] = in vitro; conditions: human, MCF10A cells versus
[5] = Antiproliferative activity against human COLO205 cells after 24 hrs by MTT assay; type: functional, cell-based; conditions: COLO 205, 24 h
How it was run: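 MTT viability: cells seeded at 1×10^4 per well in DMEM with 10% FBS, left to adhere overnight, then serum-starved 4 h. Compounds were given at a range of doses, with 0.1% DMSO vehicle as control. EC50 was taken from dose-response curves spanning 100nM-50µM. Data are mean ± SEM from at least three independent experiments.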

[6] = Safety index, ratio of IC50 for human MCF10A cells to EC50 for human COLO205 cells; type: toxicity, cell-based, COLO 205; conditions: MCF10A cells versus COLO205 cells, read-out: Ratio IC50/EC50; how it was run: as §1
[7] = tested on: MDA-MB-231; experiment: Induction of apoptosis in human […] cells assessed as caspase 9 activation at 2.5 to 7.5 uM by Caspase-Glo assay; type: functional, cell-based
How it was run: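 Caspase-8, -9 and -3 activities measured with Caspase-Glo 8, 9 and 3 kits; mean ± SEM from three independent experiments.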

[8] = tested on: MDA-MB-231; experiment: Inhibition of VEGF-A expression in human MDA-MB-231 cells at 1 uM after 24 hrs by qPCR analysis; type: functional, cell-based
How it was run: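 Gene expression was measured by qPCR in MDA-MB-231 breast cancer cells treated with 1µM compound. GAPDH served as the housekeeping internal control.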

[9] = tested on: MDA-MB-231; experiment: Inhibition of basal cell migration in human MDA-MB-231 cells assessed as […] at 1 uM after 24 hrs by wound healing assay; type: functional, cell-based
[10] = tested on: MCF7; experiment: Cytotoxicity against human […] cells assessed as cell viability at 5 uM by MTT assay in presence of z-IETD-FMK caspase-8 inhibitor; type: functional, cell-based
How it was run: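 Cells seeded 1×10^4/well in DMEM with 10% FBS, adhered overnight, serum-starved 4 h; pre-incubated 2 h with Z-IETD-FMK or Z-LEHD-FMK (10µM each), then 5μM compound for a further 24 h; viability by MTT.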

[11] = biological target: Signal transducer and activator of transcription 3 (Homo sapiens) (UniProt P40763); experiment: Inhibition of basal level STAT3 phosphorylation in human MCF7 cells at 1 uM by ELISA; type: cell-based
[12] = tested on: MCF7; experiment: Inhibition of TGFbeta expression in human MCF7 cells at 5 uM by ELISA; type: functional, cell-based
[13] = biological target: ETS domain-containing protein Elk-1 (Homo sapiens) (UniProt P19419); experiment: Inhibition of EGF-induced phosphorylated ELK1 in human MDA-MB-231 cells at 1 uM by ELISA; type: cell-based
[14] = tested on: MCF7; experiment: Induction of apoptosis in human MCF7 cells xenografted in NIH-3 mouse assessed as increase in Bax to Bcl2 ratio in tumor at 16 mg/kg, po for 25 days by qPCR; type: functional, organism-based; set-up: dose 16 mg/kg
[15] = tested on: MCF7; experiment: Induction of apoptosis in human […] cells; type: functional, cell-based
[16] = biological target: Epidermal growth factor receptor (Homo sapiens) (UniProt P00533); experiment: Inhibition of EGF-induced EGFR phosphorylation at Tyr1045 in human MCF7 cells at 1 uM by ELISA; type: cell-based
[17] = biological target: High affinity cAMP-specific and IBMX-insensitive 3',5'-cyclic phosphodiesterase 8A (Homo sapiens) (UniProt O60658); experiment: Inhibition of PDE8A1 (unknown origin) activity at 1 to 10 uM
How it was run: (§2)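 Recombinant PDE isoform activity was read by fluorescence polarization. A binding reagent complexes with the nucleotide monophosphate that the phosphodiesterase generates from cAMP/cGMP, and this raises the polarization of the labelled substrate. Reference standards were PDE1A3 10µM IBMX, PDE2A3 1nM BAY 60-7550, PDE3CAT 1µM cilostazol, PDE4CAT rolipram, PDE5CAT 0.1µM sildenafil, PDE7A […], PDE8A1 10µM BRL-50481, PDE9A1 1µM SB 36216 and PDE11A1 dipyridamole.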

[18] = biological target: T1, Signal transducer and activator of transcription 1-alpha/beta (Homo sapiens) (UniProt P42224); experiment: Inhibition of EGF-induced STAT1 phosphorylation in human MCF7 cells at 1 uM by ELISA; type: cell-based
T1 sequence (whole entry): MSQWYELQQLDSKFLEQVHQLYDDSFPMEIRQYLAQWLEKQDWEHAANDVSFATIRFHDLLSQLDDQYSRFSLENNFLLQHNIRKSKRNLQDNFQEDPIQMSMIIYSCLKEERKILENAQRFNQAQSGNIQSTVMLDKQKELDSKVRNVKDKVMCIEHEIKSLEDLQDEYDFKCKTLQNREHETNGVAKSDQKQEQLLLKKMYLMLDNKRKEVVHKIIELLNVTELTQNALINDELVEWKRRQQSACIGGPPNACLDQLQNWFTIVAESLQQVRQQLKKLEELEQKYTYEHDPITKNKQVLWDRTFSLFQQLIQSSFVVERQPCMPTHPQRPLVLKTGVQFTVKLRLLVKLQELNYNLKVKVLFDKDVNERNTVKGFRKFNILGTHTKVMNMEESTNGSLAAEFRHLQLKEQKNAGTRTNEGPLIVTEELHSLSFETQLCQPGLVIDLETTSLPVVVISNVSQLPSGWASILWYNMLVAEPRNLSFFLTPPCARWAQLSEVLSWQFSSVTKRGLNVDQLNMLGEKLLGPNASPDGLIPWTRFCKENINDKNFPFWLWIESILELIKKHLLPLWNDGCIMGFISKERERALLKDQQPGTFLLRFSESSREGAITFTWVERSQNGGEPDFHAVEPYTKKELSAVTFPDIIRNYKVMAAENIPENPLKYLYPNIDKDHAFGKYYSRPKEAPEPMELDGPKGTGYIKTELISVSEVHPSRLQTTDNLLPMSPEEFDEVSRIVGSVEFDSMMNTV

[19] = biological target: Induced myeloid leukemia cell differentiation protein Mcl-1 (Homo sapiens) (UniProt Q07820); experiment: Inhibition of basal level Mcl1 phosphorylation in human MDA-MB-231 cells at 1 uM by ELISA; type: cell-based
[20] = biological target: cGMP-specific 3',5'-cyclic phosphodiesterase (Canis lupus familiaris) (UniProt O77746); experiment: Inhibition of PDE5 CAT (unknown origin) activity at 1 to 10 uM; conditions: Homo sapiens; how it was run: as §2

Chain of Signal transducer and activator of transcription 3 (Homo sapiens) (P40763 whole entry): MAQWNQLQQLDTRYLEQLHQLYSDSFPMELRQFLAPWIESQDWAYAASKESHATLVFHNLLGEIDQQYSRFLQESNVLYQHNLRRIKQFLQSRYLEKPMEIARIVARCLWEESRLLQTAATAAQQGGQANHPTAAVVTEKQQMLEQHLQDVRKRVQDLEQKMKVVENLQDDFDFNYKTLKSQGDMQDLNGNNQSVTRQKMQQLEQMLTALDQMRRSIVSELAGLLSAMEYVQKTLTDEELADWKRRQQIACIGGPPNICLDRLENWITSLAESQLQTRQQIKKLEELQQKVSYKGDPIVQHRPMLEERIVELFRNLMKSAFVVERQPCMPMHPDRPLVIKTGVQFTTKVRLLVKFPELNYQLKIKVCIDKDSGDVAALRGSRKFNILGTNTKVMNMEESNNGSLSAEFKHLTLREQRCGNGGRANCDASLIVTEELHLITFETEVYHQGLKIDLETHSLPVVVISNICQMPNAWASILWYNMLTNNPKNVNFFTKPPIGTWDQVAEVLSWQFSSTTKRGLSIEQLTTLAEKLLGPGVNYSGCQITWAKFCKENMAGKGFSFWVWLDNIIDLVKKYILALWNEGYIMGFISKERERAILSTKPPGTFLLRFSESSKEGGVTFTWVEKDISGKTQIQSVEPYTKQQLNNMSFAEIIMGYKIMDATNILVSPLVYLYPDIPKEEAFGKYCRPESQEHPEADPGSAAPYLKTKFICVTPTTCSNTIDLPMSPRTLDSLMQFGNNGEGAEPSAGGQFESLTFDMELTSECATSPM
Chain of Epidermal growth factor receptor (Homo sapiens) (P00533 whole entry): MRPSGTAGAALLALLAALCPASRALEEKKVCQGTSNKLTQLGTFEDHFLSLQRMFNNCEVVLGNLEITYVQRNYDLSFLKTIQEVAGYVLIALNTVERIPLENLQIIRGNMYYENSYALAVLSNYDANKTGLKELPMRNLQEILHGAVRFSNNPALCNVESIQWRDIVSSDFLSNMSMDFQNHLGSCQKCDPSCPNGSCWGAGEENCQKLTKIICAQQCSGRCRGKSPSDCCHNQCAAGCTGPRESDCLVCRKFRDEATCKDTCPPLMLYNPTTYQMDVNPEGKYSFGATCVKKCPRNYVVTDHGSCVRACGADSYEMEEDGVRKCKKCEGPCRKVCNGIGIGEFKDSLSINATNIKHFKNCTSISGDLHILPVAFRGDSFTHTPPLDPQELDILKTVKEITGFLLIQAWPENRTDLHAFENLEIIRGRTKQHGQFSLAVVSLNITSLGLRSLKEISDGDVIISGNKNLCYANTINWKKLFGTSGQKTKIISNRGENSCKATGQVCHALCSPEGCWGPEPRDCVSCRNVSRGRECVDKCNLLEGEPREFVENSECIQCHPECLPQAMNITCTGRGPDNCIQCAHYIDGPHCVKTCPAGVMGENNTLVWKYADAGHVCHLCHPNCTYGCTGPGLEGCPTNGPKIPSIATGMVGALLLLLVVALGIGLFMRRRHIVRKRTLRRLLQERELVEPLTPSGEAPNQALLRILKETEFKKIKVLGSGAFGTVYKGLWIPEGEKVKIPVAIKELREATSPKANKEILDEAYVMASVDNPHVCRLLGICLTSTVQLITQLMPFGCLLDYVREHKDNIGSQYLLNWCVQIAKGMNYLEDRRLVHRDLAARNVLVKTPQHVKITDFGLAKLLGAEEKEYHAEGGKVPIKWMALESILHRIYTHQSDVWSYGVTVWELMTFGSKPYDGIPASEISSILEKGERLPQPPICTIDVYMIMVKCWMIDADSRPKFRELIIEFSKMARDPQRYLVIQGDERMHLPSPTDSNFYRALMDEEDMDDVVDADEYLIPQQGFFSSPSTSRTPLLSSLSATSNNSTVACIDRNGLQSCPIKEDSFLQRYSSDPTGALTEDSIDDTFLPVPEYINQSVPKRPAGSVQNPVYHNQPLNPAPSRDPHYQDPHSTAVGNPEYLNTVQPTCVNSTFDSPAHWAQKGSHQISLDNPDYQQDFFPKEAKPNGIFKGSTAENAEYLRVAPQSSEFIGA
Chain of Induced myeloid leukemia cell differentiation protein Mcl-1 (Homo sapiens) (Q07820 whole entry): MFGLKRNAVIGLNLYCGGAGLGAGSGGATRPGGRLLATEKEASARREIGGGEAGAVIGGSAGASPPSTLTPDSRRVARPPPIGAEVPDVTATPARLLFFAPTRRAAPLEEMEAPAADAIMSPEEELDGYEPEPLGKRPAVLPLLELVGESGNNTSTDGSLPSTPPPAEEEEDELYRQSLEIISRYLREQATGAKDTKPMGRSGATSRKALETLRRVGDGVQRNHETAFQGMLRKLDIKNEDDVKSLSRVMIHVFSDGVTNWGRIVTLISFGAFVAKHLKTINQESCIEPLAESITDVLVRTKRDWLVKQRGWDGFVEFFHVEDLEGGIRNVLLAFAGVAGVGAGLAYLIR
Chain of ETS domain-containing protein Elk-1 (Homo sapiens) (P19419 whole entry, the tested form may be a part): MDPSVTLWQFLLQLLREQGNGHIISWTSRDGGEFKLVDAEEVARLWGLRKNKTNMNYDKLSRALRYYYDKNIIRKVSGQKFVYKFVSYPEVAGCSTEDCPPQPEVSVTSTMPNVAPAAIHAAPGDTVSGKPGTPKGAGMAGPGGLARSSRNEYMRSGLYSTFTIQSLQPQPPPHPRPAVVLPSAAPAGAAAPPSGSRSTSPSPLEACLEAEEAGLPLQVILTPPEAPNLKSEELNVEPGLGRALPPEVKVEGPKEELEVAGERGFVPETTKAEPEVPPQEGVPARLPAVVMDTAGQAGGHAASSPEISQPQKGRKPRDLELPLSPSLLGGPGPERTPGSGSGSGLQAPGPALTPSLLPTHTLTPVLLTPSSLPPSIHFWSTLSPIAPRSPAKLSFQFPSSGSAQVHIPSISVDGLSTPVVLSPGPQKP
Chain of High affinity cAMP-specific and IBMX-insensitive 3',5'-cyclic phosphodiesterase 8A (Homo sapiens) (O60658 whole entry, canonical isoform): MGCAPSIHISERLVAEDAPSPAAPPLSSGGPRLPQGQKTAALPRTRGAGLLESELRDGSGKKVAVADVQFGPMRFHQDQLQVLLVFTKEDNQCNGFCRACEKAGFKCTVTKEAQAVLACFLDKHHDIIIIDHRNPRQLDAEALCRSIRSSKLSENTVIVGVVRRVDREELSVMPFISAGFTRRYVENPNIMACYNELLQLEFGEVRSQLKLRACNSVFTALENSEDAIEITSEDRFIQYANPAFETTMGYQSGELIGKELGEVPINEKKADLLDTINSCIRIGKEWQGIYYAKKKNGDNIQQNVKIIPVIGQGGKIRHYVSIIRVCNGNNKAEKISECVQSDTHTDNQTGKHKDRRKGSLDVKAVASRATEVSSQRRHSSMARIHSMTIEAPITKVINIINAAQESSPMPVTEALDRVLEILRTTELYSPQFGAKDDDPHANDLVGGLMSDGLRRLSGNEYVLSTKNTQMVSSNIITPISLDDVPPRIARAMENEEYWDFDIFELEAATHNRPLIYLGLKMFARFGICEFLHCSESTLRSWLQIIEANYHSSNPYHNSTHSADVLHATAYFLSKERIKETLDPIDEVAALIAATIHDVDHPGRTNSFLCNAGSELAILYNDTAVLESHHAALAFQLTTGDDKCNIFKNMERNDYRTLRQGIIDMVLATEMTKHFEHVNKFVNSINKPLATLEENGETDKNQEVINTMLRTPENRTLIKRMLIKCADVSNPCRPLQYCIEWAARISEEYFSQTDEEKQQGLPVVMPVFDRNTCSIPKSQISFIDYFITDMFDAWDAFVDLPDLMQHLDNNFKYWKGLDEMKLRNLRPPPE

Compound | EC50 [1] [µM] | selectivity ratio [2] | Activity [3] [%] | selectivity ratio [4] | EC50 [5] [µM] | selectivity ratio [6] | Activity [7] | inhibition [8] | inhibition [9] | Activity [10] | inhibition [11] | inhibition [12] | inhibition [13] | Activity [14] | Activity [15] | inhibition [16] | inhibition [17] | inhibition [18] | inhibition [19] | inhibition [20]
CCN(CC)CCO/N=C(\c1ccc(SC)cc1)c1cccc2ccccc12.O=C(O)C(=O)O | 7.2 | 2.5 | 2.74 | 16.6 | 4.2 | 4.7 | – | – | – | – | – | – | – | – | – | – | – | – | – | –
CCN(CC)CCO/N=C(\c1ccc(SC)cc1)c1cccc2ccccc12 | – | – | – | – | – | – | Active | Active | Active | inactive | inactive | inactive | Active | Active | Active | Active | inactive | inactive | Active | inactive
